# UBC9 SUMO inh – inhibitors of in vitro SUMOylation cascade, primary screen, biochemical, HTRF, uHTS | inhibition, % at 35 µM | HTRF SUMOylation assay, SAE1/SAE2 + UBC9 | 0.36% of 290,000 active | AID 2006, 2009; in the data active means inhibition above about 50%, passing the limit was not always enough
# Target sequence (P63279 whole entry, looked up): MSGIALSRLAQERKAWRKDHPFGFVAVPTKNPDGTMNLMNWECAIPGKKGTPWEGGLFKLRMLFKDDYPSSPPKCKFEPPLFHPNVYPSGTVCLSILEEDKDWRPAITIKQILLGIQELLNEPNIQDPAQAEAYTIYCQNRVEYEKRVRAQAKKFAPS
# SUMO Mot1 rescue – yeast Mot1-301 growth rescue at high temperature, primary screen, SUMOylation pathway inhibitor project, S. cerevisiae, ATP luminescence, 38.5C | S. cerevisiae Mot1-301 growth rescue; percent above DMSO median, 100 means doubled | growth rescue, % at 18.8 µM | 1% of 320,000 active;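 active means every valid replicate shows activation above 250% relative to neutral control wells; inactive means the rest, any valid replicate at or below 250%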;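 further: OY570 slx delta 5 strain wells were the positive control but not used for scaling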
# FID counter – compounds displacing fluorescent DNA intercalator, primary screen, artefact control for HCV NS3 helicase inhibitor project, biochemical, FID fluorescence; inhibition, % at 7.9 µM; AID 1845, 2009; 0.17% of 290,000 active; DNA fluorescent intercalator displacement; in the data active means inhibition above about 37%;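 further: 0% = vehicle and 100% = reference compound; higher means more ethidium bromide displaced from hairpin DNA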
# IMP-1 inhibitor – IMP-1 metallo-beta-lactamase inhibitors, primary screen, biochemical, epi-absorbance readout, Pseudomonas aeruginosa enzyme | metallo-beta-lactamase IMP-1 (Pseudomonas aeruginosa) | inhibition, % at 5.6 µM | AID 1556, 2009 | 0.45% of 290,000 active | purified IMP-1, nitrocefin hydrolysis, epi-absorbance fluorescence;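 active means inhibition above the mean plus 3 SD of all compounds in the same screening run, cut at about 4.5% in these data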;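 further: 0% = IMP-1 with DMSO and 100% = DMSO wells lacking enzyme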
#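 Material – recombinant IMP-1 enzyme, purified · Amount – IMP-1 0.2 nM before substrate addition · Medium – HEPES buffer pH 7.1 with ZnSO4 and Brij 35 · Timing – 25 °C, 15 min preincubation, 25 min reaction · Measured by – plate fluorescence quenching by hydrolysis product, ex 480/em 530 nm · Read-out – percent enzyme inhibition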
# VIM-2 inhibitor – VIM-2 metallo-beta-lactamase inhibitors, primary screen, biochemical, epi-absorbance readout, Pseudomonas aeruginosa enzyme; purified VIM-2, nitrocefin hydrolysis, epi-absorbance fluorescence; 0.89% of 290,000 active; inhibition, % at 5.6 µM;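 active means inhibition above the mean of all tested compounds plus 3 SD, cutoff set per screening run, cut at about 7.5% in these data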;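 further: red hydrolysis product quenches plate fluorescence so inhibitors raise well fluorescence; 0% = enzyme with DMSO and 100% = DMSO without enzyme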
# NALP1 inh – NALP1 inflammasome inhibitors in reconstituted yeast, colorimetric, S. cerevisiae, triplicate retest. inhibition, % at 10 µM. 0.61% of 280,000 active. S. cerevisiae NALP1/ASC/caspase-1 growth, X-gal OD620, 72 h; in the data active means inhibition mostly above about 24%, no sharp cut-off; inactive means mostly below about 32%
# Yeast Mot1 SUMO – growth restoration of Mot1-301 yeast on galactose, dose response, SUMO pathway inhibitor project, whole organism, S. cerevisiae, ATP luminescence, cherry-picked samples; S. cerevisiae Mot1-301 galactose growth, 24 h; -100 = growth of slx-deleted rescue strain; growth activity, percent, % at 42 µM; 2,300 tested, under 10 active; shares compounds with SUMO Mot1 rescue; AID 493004, 2010;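 active means Signal drops as the depositor expects, and the fitted half-maximal dose is no more than ten times the top valid tested dose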;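 further: more negative values mean stronger growth rescue toward the control strain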
# Active calls of the source: *; . = no result shown; + = active, no number; ! = not active in a repeat; [ ] = remark or other dose. This is a sample that favours compounds with a hit; in the whole collection about 2.9% have one here.
SMILES,UBC9 SUMO inh,SUMO Mot1 rescue,FID counter,IMP-1 inhibitor,VIM-2 inhibitor,NALP1 inh,Yeast Mot1 SUMO
CC(C)[C@@H]1C=C(C(=O)O)O[C@H](OCCCCO)C1,12.2,-0.9,.,.,.,.,.
CC(NC(=O)c1ccncc1)c1ccccc1 (centres undefined),7.9,-6.0,-1.6,-2.1,-0.3,12.0,.
O=C(NC1CCCCC1)C(c1ccncc1)N(Cc1ccc2c(c1)OCO2)C(=O)C(F)(F)F (centres undefined),16.1,576.7*,-15.4,-2.9,-1.2,-2.1,0.1
CCN(C(=O)CSc1nnc(-c2ccco2)n1C)c1c(N)n(Cc2ccccc2)c(=O)[nH]c1=O,.,6.6,.,.,.,.,.
COc1ccccc1C(=O)N(NC(=O)Oc1ccccc1)C(C)(C)C,10.3,549.2*,-7.3,-3.2,-2.3,21.9,-0.4
S=c1[nH]nc(-c2cc(-c3ccco3)[nH]n2)n1-c1cccc2ccccc12,75.6,29.2,-30.5,-2.1,-1.2,-18.1,.
CCN1/C(=C2/SC(=S)N(NC(C)=O)C2=O)Sc2ccccc21,-18.9,68.6,-6.0,0.3,2.4,8.1,.
COC(=O)c1ccc(CSc2nc3ccccc3c(=O)n2CC(C)C)o1,-20.3,838.8*,-15.8,-1.5,-1.4,20.4,0.5
COCCn1c(SCC(=O)N2CCCC2)nnc1-c1ccoc1C,16.4,+,-4.1,-1.7,-3.2,1.9,0.4
Cc1nn(-c2ccccc2)nc1C(=O)NNC(=O)c1ccc(C(F)(F)F)cc1,5.2,3.0,-10.6,-1.8,-3.5,.,.
Cc1ccc(S(=O)(=O)NN2C(=O)c3ccccc3NC2c2ccccc2F)cc1 (centres undefined),-6.8,428.8*,-19.2,-2.0,0.7,-1.8,0.5
CCn1nccc1C(=O)Nc1ccc(C)c(C)c1,39.3,-1.9,-8.7,1.4,-0.7,14.5,.
O=C(NCCCN1CCOCC1)c1ccc(CSCc2cccc(Cl)c2)o1,-1.0,42.1,6.7,-2.5,0.6,9.3,.
CC(C)(C)NC(=S)NCc1cccnc1,-9.8,978.4*,-5.8,-1.2,-0.6,7.1,1.1
CCCCn1c(N)c(N(CCOC)C(=O)c2cnccn2)c(=O)[nH]c1=O,.,765.4*,.,.,.,.,0.9
CCNc1ccc(S(=O)(=O)N(C)C)cc1NCC(=O)Nc1ccccc1Br,19.0,986.6*,-9.6,0.5,0.1,-12.4,0.0
Cc1onc(-c2ccccc2)c1C(=O)N/N=C/C=C/c1ccccc1,16.8,382.5*,-16.6,-1.0,-4.0,4.8,1.8
COc1ccc(-c2nc3c(c(SCC(=O)N4CCOCC4)n2)Cc2c(CO)cnc(C)c2O3)cc1,.,380.1*,-55.2,6.3*,5.6,3.3,0.5
CC(C)(O[C@@H]1O[C@H](CO)[C@@H](O)[C@H](O)[C@H]1O)[C@@H]1CC=C(C(=O)O)CC1,.,-0.6,.,.,.,.,.
C[C@H](CCC(=O)O)[C@H]1CC[C@H]2[C@@H]3[C@H](O)C[C@@H]4C[C@H](O)CC[C@]4(C)[C@H]3CC[C@]12C,.,10.8,.,.,.,.,.
O=C(CCN1CCCCO1)N1CCCC(Nc2cccc(F)c2)C1 (centres undefined),1.1,-22.2,-12.4,-3.5,-2.0,8.8,.
O=c1[nH]c2ccccc2nc1Cc1ccc([N+](=O)[O-])cc1,13.7,-8.0,-1.0,-2.2,-2.1,12.3,.
COc1ccc2[nH]c(=O)c(CN(C(C)=O)C3CCCCC3)cc2c1,20.2,5.1,-24.4,0.8,0.0,-9.6,.
CCCCC(NC(C)=O)c1nc2ccccc2[nH]1 (centres undefined),-1.1,-13.6,-3.8,-3.6,-2.4,24.0,.
Cc1ccc(NC(=O)CN2C(=O)CSc3ccc(S(=O)(=O)N4CCCCC4)cc32)cc1,.,164.9,-41.8,-0.9,-4.2,0.7,.
SMILES,UBC9 SUMO inh,SUMO Mot1 rescue,FID counter,IMP-1 inhibitor,VIM-2 inhibitor,NALP1 inh,Yeast Mot1 SUMO
CCOC(=O)CSc1nc2ccccc2c(=O)n1CC(C)C,18.1,572.8*,-20.2,-3.5,-4.3,7.7,0.0
CNC(=O)COc1coc(CN2CCN(c3ccc(F)cc3)CC2)cc1=O,6.6,-6.8,-6.2,-2.7,-4.4,7.1,.
c1ccc2c(c1)[nH]c1c(N3CCCC3)ncnc12,23.0,-15.7,19.4,-0.6,2.8,11.0,.
CCC1(c2ccc(F)cc2)NC(=O)N(CC(=O)N2CCN(C(=O)c3ccco3)CC2)C1=O (centres undefined),.,9.1,.,.,.,.,.
O=S(=O)(NCC1CCCO1)c1cc(Cl)ccc1Br (centres undefined),15.5,466.6*,10.8,-1.5,0.2,5.8,0.8
NS(=O)(=O)c1cccc(NC(=O)CSc2nnnn2-c2ccccc2)c1,12.7,375.0*,-6.8,-2.5,-2.3,.,-0.1
Cc1c(NC(=O)CN2C(=O)NC(C)(c3ccc(OC(F)F)cc3)C2=O)c(=O)n(-c2ccccc2)n1C (centres undefined),.,378.7*,.,.,.,.,0.5
CCn1c(N2CCN(C(=O)C34CC5CC(CC(C5)C3)C4)CC2)nc2ccccc21,11.2,389.3*,-32.6,-1.0,-0.8,46.1,0.0
CCOC(=O)Cc1nnc(NC(=O)CSc2ccc(C)cc2)s1,6.8,-0.4,-7.7,-1.9,-0.1,2.9,.
CCOc1cccc(N(C(=O)c2ccco2)C(C(=O)NC2CCCC2)c2cccnc2)c1 (centres undefined),6.3,26.6,-27.0,-0.4,-0.4,20.8,.
Cn1c2ccccc2c2cnn(CC(=O)Nc3ccc(F)cc3F)c(=O)c21,49.0,-19.6,-2.5,-1.8,-2.6,.,.
On1c(-c2ccccc2Cl)nc2ncccc21,-1.4,498.0*,-1.7,-0.1,-1.5,13.5,0.4
CNC(=O)Nc1cc(NC(=O)NC)cc(C(F)(F)F)c1,11.1,585.5*,1.5,-1.5,-3.6,23.4,-0.4
Cn1c(Cn2nnc3ccccc32)nnc1SCC(=O)c1ccc(F)cc1,26.3,785.2*,-8.5,-0.7,2.5,12.0,-0.1
COc1ccc(N2C(=O)[C@@H]3C(c4cccnc4)=NO[C@@H]3C2=O)cc1,16.8,-3.8,-10.0,-0.2,0.1,3.4,.
Cc1[nH]c(C)c(S(=O)(=O)NCC(C)c2ccccc2)c1C(=O)N1CCCCC1 (centres undefined),-13.0,496.6*,-29.1,0.6,-1.7,18.9,0.3

# Compound activity from PubChem BioAssay.
